Here are results for 7 compounds from ChEMBL document CHEMBL3351537, “Design, synthesis and biological evaluation of 4-fluoropyrrolidine-2-carbonitrile and octahydrocyclopenta[b]pyrrole-2-carbonitrile derivatives as dipeptidyl peptidase IV inhibitors” (Eur J Med Chem, 2014).

The term IC50 denotes the concentration needed to halve the response being measured. By Tmax is commonly meant the time from dosing to the highest level. As a reminder, the Cmax is the peak of the concentration-time curve. As a reminder, the AUC(0-t) is exposure summed from dosing to a finite time, without extrapolation to infinity. Low readings indicate less exposure, high ones more exposure. What is called AUC is concentration integrated over time. A higher AUC goes with more exposure. The term MRT denotes the average time that molecules of a dose stay in the body. In general, half-life refers to how long it takes for the measured level to halve.

Data set [1] concerns the target Dipeptidyl peptidase 2 (Homo sapiens, UniProt Q9UHL4). The data set is described as follows: Inhibition of DPP7 (unknown origin) expressed in baculovirus expression system using Nle-Pro-AMC as substrate by continuous fluorometric assay.
For data set [2], the target named is Dipeptidyl peptidase 4 (Homo sapiens, UniProt P27487). The data set is described as follows: Inhibition of human recombinant DPP4 expressed in baculovirus expression system using Ala-Pro-AMC as substrate by continuous fluorometric assay.
Data set [3] relates to Mus musculus. The data set is described as follows: Reduction in glucose excursion in ICR mouse compound administered as single dose measured at 15 mins post dose by oral glucose tolerance test. It is filed as functional, organism-based. A digest of the protocol: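 Fasted ICR mice (16 h) given a single oral dose, 5 or 15 mg/kg in 0.5% methylcellulose (10 mL/kg). Oral glucose challenge 2.5 g/kg given 30 min later. Blood glucose read at 0, 15, 30, 60, 90 and 120 min for AUC. Vehicle control included; mean ± SE, Student's t-test.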

Data set [4] can be described thus: Tmax in Sprague-Dawley rat at 50 mg/kg, po. It is filed as ADME, organism-based. Also noted: dose 50 mg/kg, route oral. As to conditions: in vivo; call rule not given here. The procedure, abridged: (§1)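 SD rats dosed orally or intravenously. Blood sampled after dosing and spun to plasma. Plasma deproteinized with methanol containing internal standard, centrifuged, supernatant diluted in methanol and centrifuged again. Compound levels measured by LC/MS/MS. PK parameters were derived from these plasma concentrations.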

Data set [5] is described as follows: Cmax in Sprague-Dawley rat at 50 mg/kg, po. Further details: dose 50 mg/kg, route oral. The class given is ADME, organism-based. The settings on record: in vivo. A digest of the protocol: as §1
Data set [6] in a line: AUC (0 to t) in Sprague-Dawley rat at 50 mg/kg, po. It is filed as ADME, organism-based. Also noted: dose 50 mg/kg, route oral. The settings on record: plasma. A digest of the protocol:
as §1

Data set [7] concerns Rattus norvegicus. Nature of the data set: AUC (0 to infinity) in Sprague-Dawley rat at 50 mg/kg, po. Also noted: time infinity, dose 50 mg/kg, route oral. As to conditions: in vivo. The class given is ADME, organism-based, Plasma. The procedure, abridged: as §1
Data set [8] is described as follows: Mean residence time in Sprague-Dawley rat at 50 mg/kg, po. The settings on record: in vivo. Also noted: dose 50 mg/kg, route oral. The class given is ADME, organism-based. A digest of the protocol:
as §1

Data set [9] in a line: Half life in Sprague-Dawley rat at 50 mg/kg, po. It is filed as ADME, organism-based. Further details: dose 50 mg/kg, route oral. The settings on record: in vivo. The procedure, abridged: as §1
Data set [10] has as its system Rattus norvegicus. Nature of the data set: Oral bioavailability in Sprague-Dawley rat at 50 mg/kg. As to conditions: in vivo. The class given is ADME, organism-based. The procedure, abridged: as §1
A short description of data set [11]: Tmax in Sprague-Dawley rat at 20 mg/kg, iv. The class given is ADME, organism-based. Further details: dose 20 mg/kg, route intravenous. As to conditions: in vivo. The procedure, abridged: as §1
Data set [12] can be described thus: Cmax in Sprague-Dawley rat at 20 mg/kg, iv. As to conditions: in vivo. The class given is ADME, organism-based. Further details: dose 20 mg/kg, route intravenous. A digest of the protocol: as §1
Data set [13] can be described thus: AUC (0 to t) in Sprague-Dawley rat at 20 mg/kg, iv. As to conditions: plasma. Also noted: dose 20 mg/kg, route intravenous. It is filed as ADME, organism-based. The procedure, abridged: as §1
Data set [14] relates to Rattus norvegicus. Nature of the data set: AUC (0 to infinity) in Sprague-Dawley rat at 20 mg/kg, iv. It is filed as ADME, organism-based, Plasma. Also noted: dose 20 mg/kg, route intravenous, time infinity. The settings on record: in vivo. A digest of the protocol:
as §1

Data set [15] in a line: Mean residence time in Sprague-Dawley rat at 20 mg/kg, iv. As to conditions: in vivo. It is filed as ADME, organism-based. Further details: dose 20 mg/kg, route intravenous. A digest of the protocol: as §1
Data set [16] in a line: Half life in Sprague-Dawley rat at 20 mg/kg, iv. It is filed as ADME, organism-based. Also noted: dose 20 mg/kg, route intravenous. As to conditions: in vivo. A digest of the protocol: as §1
For data set [17], the system named is Rattus norvegicus. The data set is described as follows: Apparent clearance in Sprague-Dawley rat at 20 mg/kg, iv. Further details: dose 20 mg/kg, route intravenous. The class given is ADME, organism-based. The settings on record: in vivo. A digest of the protocol:
as §1

Data set [18] deals with T1, Voltage-gated inwardly rectifying potassium channel KCNH2 (Homo sapiens, UniProt Q12809). Nature of the data set: Inhibition of human ERG expressed in CHO cells after 20 mins by patch clamp assay. The class given is cell-based.
In data set [19] the target is T1, Voltage-gated inwardly rectifying potassium channel KCNH2. Nature of the data set: Inhibition of human ERG expressed in CHO cells after 20 mins by thallium assay. The class given is cell-based. A digest of the protocol:
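CHO-hERG-ZG cells grown with 100 μg/mL G418 and 100 μg/mL hygromycin B, then seeded and incubated 16–18 h at 37 °C. Cells held in loading buffer 90 min in the dark at RT, switched to assay buffer, and exposed to compound 20 min in the dark at RT. FluxOR thallium flux read on FDSS: baseline to 10 s, stimulus buffer added at 10 s, recording to 180 s.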

Data set [20] deals with Cytochrome P450 3A4 (Homo sapiens, UniProt P08684). The data set is described as follows: Inhibition of CYP3A4 (unknown origin). It is filed as ADME.
The target in data set [21] is Cytochrome P450 2C9 (Homo sapiens, UniProt P11712). The data set is described as follows: Inhibition of CYP2C9 (unknown origin). It is filed as ADME.
Data set [22] addresses T2, Prolyl endopeptidase FAP (Homo sapiens, UniProt Q12884).
T2 sequence (Q12884 whole entry): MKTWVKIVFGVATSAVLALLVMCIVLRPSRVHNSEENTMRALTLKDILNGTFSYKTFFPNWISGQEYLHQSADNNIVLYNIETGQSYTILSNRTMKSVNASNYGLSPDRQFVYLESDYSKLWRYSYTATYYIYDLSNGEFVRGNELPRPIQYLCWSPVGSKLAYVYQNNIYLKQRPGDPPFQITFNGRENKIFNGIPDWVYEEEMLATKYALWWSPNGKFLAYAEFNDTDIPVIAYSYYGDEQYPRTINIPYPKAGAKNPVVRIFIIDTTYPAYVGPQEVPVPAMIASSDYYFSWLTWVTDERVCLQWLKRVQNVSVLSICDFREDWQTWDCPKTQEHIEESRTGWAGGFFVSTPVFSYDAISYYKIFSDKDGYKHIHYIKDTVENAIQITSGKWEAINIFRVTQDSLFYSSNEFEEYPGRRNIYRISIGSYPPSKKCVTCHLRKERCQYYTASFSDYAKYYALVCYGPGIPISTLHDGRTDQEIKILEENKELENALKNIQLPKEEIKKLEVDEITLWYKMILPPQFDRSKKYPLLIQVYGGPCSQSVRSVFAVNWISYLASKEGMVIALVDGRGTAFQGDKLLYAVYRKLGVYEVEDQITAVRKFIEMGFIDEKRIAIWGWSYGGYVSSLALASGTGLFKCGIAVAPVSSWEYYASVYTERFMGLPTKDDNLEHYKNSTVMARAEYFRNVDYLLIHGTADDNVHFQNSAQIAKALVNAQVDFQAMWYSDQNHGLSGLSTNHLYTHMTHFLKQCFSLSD
Nature of the data set: Inhibition of FAP (unknown origin) expressed in baculovirus expression system using Nle-Pro-AMC as substrate by continuous fluorometric assay.

The structures appear in SMILES notation. Bounds are passed on as bounds.

T1 sequence (Q12809 whole entry): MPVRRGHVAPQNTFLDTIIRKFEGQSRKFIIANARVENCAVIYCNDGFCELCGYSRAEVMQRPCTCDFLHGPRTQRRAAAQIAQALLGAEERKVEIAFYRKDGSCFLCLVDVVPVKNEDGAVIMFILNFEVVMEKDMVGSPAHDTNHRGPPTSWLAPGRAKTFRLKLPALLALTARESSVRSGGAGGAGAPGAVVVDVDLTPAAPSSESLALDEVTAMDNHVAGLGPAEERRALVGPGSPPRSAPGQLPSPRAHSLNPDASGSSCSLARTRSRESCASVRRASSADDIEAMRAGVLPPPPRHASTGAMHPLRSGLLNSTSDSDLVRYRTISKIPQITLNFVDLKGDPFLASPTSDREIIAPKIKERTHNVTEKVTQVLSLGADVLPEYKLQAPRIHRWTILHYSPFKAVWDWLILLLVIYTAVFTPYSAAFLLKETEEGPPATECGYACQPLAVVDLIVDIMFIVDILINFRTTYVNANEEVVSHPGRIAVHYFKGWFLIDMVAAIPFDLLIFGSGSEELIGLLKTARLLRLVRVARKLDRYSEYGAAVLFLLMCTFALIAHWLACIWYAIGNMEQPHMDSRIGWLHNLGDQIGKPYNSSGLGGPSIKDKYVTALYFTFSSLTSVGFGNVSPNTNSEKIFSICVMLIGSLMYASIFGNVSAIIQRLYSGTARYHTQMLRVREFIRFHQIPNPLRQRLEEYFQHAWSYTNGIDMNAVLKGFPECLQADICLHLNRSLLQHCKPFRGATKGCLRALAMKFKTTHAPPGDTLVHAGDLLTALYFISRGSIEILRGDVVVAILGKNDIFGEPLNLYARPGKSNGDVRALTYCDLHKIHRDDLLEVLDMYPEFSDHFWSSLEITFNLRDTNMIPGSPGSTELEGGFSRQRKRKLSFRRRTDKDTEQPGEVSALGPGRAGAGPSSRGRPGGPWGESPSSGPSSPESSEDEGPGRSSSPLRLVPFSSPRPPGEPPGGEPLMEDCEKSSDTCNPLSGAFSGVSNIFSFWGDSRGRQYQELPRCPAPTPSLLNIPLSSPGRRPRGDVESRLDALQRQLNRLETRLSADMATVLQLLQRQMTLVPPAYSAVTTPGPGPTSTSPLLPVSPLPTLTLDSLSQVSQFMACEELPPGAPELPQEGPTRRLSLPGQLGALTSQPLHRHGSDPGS
Cytochrome P450 3A4, sequence (P08684 whole entry): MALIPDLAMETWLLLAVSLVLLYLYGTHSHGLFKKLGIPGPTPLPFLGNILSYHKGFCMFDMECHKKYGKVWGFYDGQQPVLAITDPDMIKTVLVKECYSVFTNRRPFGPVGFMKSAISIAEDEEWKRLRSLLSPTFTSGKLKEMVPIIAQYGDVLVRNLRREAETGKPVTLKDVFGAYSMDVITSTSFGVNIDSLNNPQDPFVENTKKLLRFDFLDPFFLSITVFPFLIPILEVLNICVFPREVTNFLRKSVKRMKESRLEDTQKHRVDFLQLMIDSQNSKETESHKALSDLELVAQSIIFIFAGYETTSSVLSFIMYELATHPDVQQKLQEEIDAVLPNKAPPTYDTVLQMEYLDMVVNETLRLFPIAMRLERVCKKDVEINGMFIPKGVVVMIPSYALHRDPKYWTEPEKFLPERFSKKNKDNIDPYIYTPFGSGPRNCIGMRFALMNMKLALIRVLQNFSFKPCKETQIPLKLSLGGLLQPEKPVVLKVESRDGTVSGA
Cytochrome P450 2C9, sequence (P11712 whole entry): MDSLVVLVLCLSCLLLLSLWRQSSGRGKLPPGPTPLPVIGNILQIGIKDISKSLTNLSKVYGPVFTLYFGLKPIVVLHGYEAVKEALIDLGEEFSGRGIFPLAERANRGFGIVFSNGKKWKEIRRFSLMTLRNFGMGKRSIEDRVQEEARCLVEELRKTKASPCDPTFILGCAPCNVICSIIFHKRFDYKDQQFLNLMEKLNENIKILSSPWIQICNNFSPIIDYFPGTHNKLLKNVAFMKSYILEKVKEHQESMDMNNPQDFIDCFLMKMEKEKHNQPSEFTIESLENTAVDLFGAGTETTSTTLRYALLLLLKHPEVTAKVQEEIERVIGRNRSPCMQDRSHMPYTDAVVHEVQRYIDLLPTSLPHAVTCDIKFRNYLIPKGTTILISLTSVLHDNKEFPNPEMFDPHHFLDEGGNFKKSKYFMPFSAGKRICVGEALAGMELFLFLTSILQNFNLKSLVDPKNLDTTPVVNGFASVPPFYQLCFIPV
Dipeptidyl peptidase 4, sequence (P27487 whole entry): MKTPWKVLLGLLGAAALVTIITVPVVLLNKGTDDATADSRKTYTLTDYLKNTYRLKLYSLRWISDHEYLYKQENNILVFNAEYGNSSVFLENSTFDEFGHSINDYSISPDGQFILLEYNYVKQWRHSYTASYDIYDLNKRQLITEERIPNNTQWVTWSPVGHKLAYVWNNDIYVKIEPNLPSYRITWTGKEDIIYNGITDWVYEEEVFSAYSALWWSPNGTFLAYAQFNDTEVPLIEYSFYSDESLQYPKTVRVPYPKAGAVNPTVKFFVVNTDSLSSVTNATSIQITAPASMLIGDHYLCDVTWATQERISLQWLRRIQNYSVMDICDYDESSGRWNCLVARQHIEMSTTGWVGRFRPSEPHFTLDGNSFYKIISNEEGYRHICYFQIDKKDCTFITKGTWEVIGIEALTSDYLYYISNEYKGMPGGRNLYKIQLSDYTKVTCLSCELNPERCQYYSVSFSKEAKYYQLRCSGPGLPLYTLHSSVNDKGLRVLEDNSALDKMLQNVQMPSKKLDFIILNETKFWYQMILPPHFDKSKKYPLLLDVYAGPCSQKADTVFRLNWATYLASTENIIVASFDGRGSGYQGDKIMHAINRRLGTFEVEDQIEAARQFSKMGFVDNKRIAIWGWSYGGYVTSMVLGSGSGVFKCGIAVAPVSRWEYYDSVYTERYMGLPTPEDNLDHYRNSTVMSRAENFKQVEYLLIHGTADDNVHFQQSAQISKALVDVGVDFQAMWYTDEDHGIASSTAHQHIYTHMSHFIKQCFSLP

In the case of `N#C[C@@H]1C[C@H](F)CN1C(=O)C[C@H](N)Cc1ccccc1Cl`, the IC50 in data set [1] (read-out: IC50) is 130 µM.

Regarding `N#C[C@@H]1C[C@@H]2CCC[C@@H]2N1C(=O)C[C@H](N)Cc1ccccc1Cl`, the IC50 result in data set [1] is listed as “Not Active”.

For the compound `COc1ccc(C[C@@H](N)CC(=O)N2[C@H](C#N)C[C@@H]3CCC[C@@H]32)cc1`, the half-inhibitory concentration (IC50) entry in [2] is “Not Active”.

In the case of `N#C[C@@H]1C[C@H](F)CN1C(=O)C[C@H](N)Cc1cc(F)c(F)cc1F`, the Activity entry in [3] is “Dose-dependent effect”. Moreover, the Tmax in [4] and in [11] was 0.3 h each time. In addition, the peak concentration (Cmax) worked out at 2690 ng/mL in data set [5] and 2710 ng/mL in data set [12]. Besides, the values for the exposure AUC(0-t) in data set [6] and in data set [13] were 8840 ng·h/mL and 5840 ng·h/mL, respectively. For the same compound, the AUC in data set [7] is 8935 ng·h/mL; in [14], 5870 ng/mL.hr. For the same compound, the MRT is 3.03 h in data set [8] and 2.93 h in [15]. Moreover, the values for the half-life in data set [9] and in [16] were 2.03 h and 2.33 h, respectively. In [10], this compound came in with an F of 53.2%. In addition, the CL(app) in data set [17] is 57 mL/min/kg. Further, the half-inhibitory concentration (IC50) in data set [18] was above 40 µM; in data set [19], 97.7 µM; in [20], 56.5 µM; in data set [21], “Not Active”.

With `N#C[C@@H]1C[C@H](F)CN1C(=O)C[C@H](N)Cc1ccc(F)cc1`, in [1] (read-out: IC50), the IC50 is 193 µM.

Turning to `N#C[C@@H]1C[C@H](F)CN1C(=O)C[C@H](N)Cc1ccccc1`, in [1], the half-inhibitory concentration (IC50) entry is on record as “Not Active”.

For `N#C[C@@H]1C[C@@H]2CCC[C@@H]2N1C(=O)C[C@H](N)Cc1cccc(F)c1`, the IC50 entry in data set [1] and in data set [22] was “Not Active” throughout.
